One may read the MIC as the lowest concentration found to suppress growth.

Holding throughout (format): functional
The nature of test [1]: In vitro for antifungal activity against 10 yeasts. The essentials: (§1)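 Agar dilution on Kimmig's agar with 0.5% glycerol, using ATCC strains or clinical isolates. Drug stocks were 800 μg/mL in 50% ethanol, tested as 2-fold dilutions from 80 to 0.03 μg/mL. Inocula were 10⁵ cfu/mL. […] Geometric means took >80 as 160 and ≤0.03 as 0.03.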
Test [2] in a line: In vitro antifungal activity against 6 filamentous fungi. The essentials:
as §1

The subject of test [3] is Candida albicans. As to the kind of experiment: In vivo antifungal activity against murine candidosis model after peroral administration with 0.5 mg/kg at various time intervals. (percent protection for 100% mortality with untreated group). Particulars: route oral. The essentials: (§2)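 Groups of 10 male mice were infected iv with 0.2 mL of C. albicans at 2 to 8×10^7 cfu/mL. Drug was given orally as a suspension in 1% Tween + 0.2% carboxymethylcellulose at 1, 4 and 24 h post-infection; controls got vehicle only. Survival was scored on days 3, 5, 7 and 9. Read-out was % survival on the day all untreated controls died, or on the day all mice given fluconazole at the same dose died.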

In test [4] the test system is Candida albicans. As to the kind of experiment: In vivo antifungal activity against murine candidosis model after peroral administration with 0.5 mg/kg at various time intervals. (percent protection for 100% mortality with fluconazole-treated group.). Particulars: route oral. The essentials: as §2
The test system of test [5] is Candida albicans. The test is described as follows: In vivo antifungal activity against murine candidosis model after peroral administration with 1 mg/kg at various time intervals. (percent protection for 100% mortality with untreated group). Conditions: route oral. The essentials:
as §2

The test system of test [6] is Candida albicans. As to the kind of experiment: In vivo antifungal activity against murine candidosis model after peroral administration with 1 mg/kg at various time intervals. (percent protection for 100% mortality with fluconazole-treated group.). Conditions: route oral. The essentials: as §2

Each structure is given as a SMILES string. ≈ marks a conversion by molar mass, not a printed value. Where only a bound is given, the exact number is not on record here.

`C[C@@H](n1cnc2cc(-n3ncnn3)ccc2c1=O)[C@](O)(Cn1cncn1)c1ccc(F)cc1F`: the results for the MIC in test [1] (read-out: MIC) and in test [2] (read-out: MIC) were 1.5 µg/mL (≈ 3.22 µM) and 57 µg/mL (≈ 122 µM), respectively.

As to `C[C@@H](n1cnc2cc(OCC(F)F)ccc2c1=O)[C@](O)(Cn1cncn1)c1ccc(F)cc1F`, the Protection in the test on Candida albicans [3] was 100%; with Candida albicans [4] it was 0%. Moreover, the MIC in test [1] (read-out: MIC) amounted to 1.4 µg/mL (≈ 2.93 µM); in test [2] (read-out: MIC), 25 µg/mL (≈ 52.4 µM).

Consider `C[C@@H](n1cnc2ccccc2c1=O)[C@](O)(Cn1cncn1)c1ccc(F)cc1F`, for which the Protection with Candida albicans [5] turned out to be 10%; with Candida albicans [6], 0%. The MIC in test [1] (read-out: MIC) is 1.2 µg/mL (≈ 3.02 µM); in test [2] (read-out: MIC) it was 8.9 µg/mL (≈ 22.4 µM).

Take `CSc1ccc2c(=O)n([C@H](C)[C@](O)(Cn3cncn3)c3ccc(F)cc3F)cnc2c1`: the Protection is listed as 100% in the test with Candida albicans [3] and 40% in the test with Candida albicans [4]. The values for the MIC in test [1] (read-out: MIC) and in test [2] (read-out: MIC) were 0.5 µg/mL (≈ 1.13 µM) and 3.8 µg/mL (≈ 8.57 µM), respectively.

On to `C[C@@H](n1cnc2cc(N3CCN(c4ccc(Cl)cc4)CC3)ccc2c1=O)[C@](O)(Cn1cncn1)c1ccc(F)cc1F`, for which the Protection in the test with Candida albicans [3] was 60%; in the test on Candida albicans [4], 0%. In addition, the MIC in test [1] (read-out: MIC) came to 0.2 µg/mL (≈ 0.338 µM); in test [2] (read-out: MIC), 2.8 µg/mL (≈ 4.73 µM).

On to `C[C@@H](n1cnc2cc(OCCF)ccc2c1=O)[C@](O)(Cn1cncn1)c1ccc(F)cc1F`, for which the Protection with Candida albicans [3] and with Candida albicans [4] was 0% throughout. Besides, the MIC in test [1] (read-out: MIC) was 1.4 µg/mL (≈ 3.05 µM); in test [2] (read-out: MIC) it was 28 µg/mL (≈ 60.9 µM).

`Cc1cc(Br)c2ncn([C@H](C)[C@](O)(Cn3cncn3)c3ccc(F)cc3F)c(=O)c2c1`: the Protection in the test on Candida albicans [5] and in the test on Candida albicans [6] was 0% in each case. The MIC was 2.1 µg/mL (≈ 4.28 µM) in test [1] (read-out: MIC) and more than 80 µg/mL in test [2] (read-out: MIC).

Take `Cc1cccc2c(=O)n([C@H](C)[C@](O)(Cn3cncn3)c3ccc(F)cc3F)cnc12`: the figures for the Protection in the test on Candida albicans [5] and with Candida albicans [6] were 10% and 0%, respectively. Also, the MIC in test [1] (read-out: MIC) worked out at 2.3 µg/mL (≈ 5.59 µM); in test [2] (read-out: MIC), 80 µg/mL (≈ 194 µM).

`Cc1cc(C)c2ncn([C@H](C)[C@](O)(Cn3cncn3)c3ccc(F)cc3F)c(=O)c2c1`: the Protection in the test on Candida albicans [5] and in the test with Candida albicans [6] was 0% each time. Also, the figures for the MIC in test [1] (read-out: MIC) and in test [2] (read-out: MIC) were 3.8 µg/mL (≈ 8.93 µM) and more than 80 µg/mL, respectively.

For `CC[C@H]([C@H](C)O)n1ncn(-c2ccc(N3CCN(c4ccc5c(=O)n([C@H](C)[C@](O)(Cn6cncn6)c6ccc(F)cc6F)cnc5c4)CC3)cc2)c1=O`, the minimum inhibitory concentration (MIC) in test [1] (read-out: MIC) was 32 µg/mL (≈ 44 µM); in test [2] (read-out: MIC), more than 80 µg/mL.

For `C[C@@H](n1cnc2c(Cl)cc(Cl)cc2c1=O)[C@](O)(Cn1cncn1)c1ccc(F)cc1F`, the Protection with Candida albicans [5] was found to be 100%; in the test on Candida albicans [6] it was 0%. Also, the minimum inhibitory concentration (MIC) is 1.7 µg/mL (≈ 3.65 µM) in test [1] (read-out: MIC) and more than 80 µg/mL in test [2] (read-out: MIC).

`C[C@@H](n1cnc2c(Br)cc(Br)cc2c1=O)[C@](O)(Cn1cncn1)c1ccc(F)cc1F`: the results for the Protection with Candida albicans [5] and with Candida albicans [6] were 10% and 0%, respectively. The figures for the MIC in test [1] (read-out: MIC) and in test [2] (read-out: MIC) were 2.6 µg/mL (≈ 4.68 µM) and more than 80 µg/mL, respectively.

On to `Cc1ccc2ncn([C@H](C)[C@](O)(Cn3cncn3)c3ccc(F)cc3F)c(=O)c2c1`, for which the Protection in the test with Candida albicans [5] was determined as 40%; in the test on Candida albicans [6] it was 0%. For the same compound, the MIC came to 1.4 µg/mL (≈ 3.4 µM) in test [1] (read-out: MIC) and 45 µg/mL (≈ 109 µM) in test [2] (read-out: MIC).

Turning to `C[C@@H](n1cnc2ccc(Cl)cc2c1=O)[C@](O)(Cn1cncn1)c1ccc(F)cc1F`, the Protection with Candida albicans [5] turned out to be 40%; with Candida albicans [6] it was 0%. Further, the values for the MIC in test [1] (read-out: MIC) and in test [2] (read-out: MIC) were 1 µg/mL (≈ 2.32 µM) and 50 µg/mL (≈ 116 µM), respectively.

Consider `C[C@@H](n1cnc2cc3ccccc3cc2c1=O)[C@](O)(Cn1cncn1)c1ccc(F)cc1F`, for which the Protection was 30% in the test on Candida albicans [5] and 0% in the test with Candida albicans [6]. Besides, the MIC in test [1] (read-out: MIC) is 0.4 µg/mL (≈ 0.894 µM); in test [2] (read-out: MIC) it was 45 µg/mL (≈ 101 µM).

For `C[C@@H](n1cnc2cc(N3CCN(c4ccc([N+](=O)[O-])cc4)CC3)ccc2c1=O)[C@](O)(Cn1cncn1)c1ccc(F)cc1F`, the results for the MIC in test [1] (read-out: MIC) and in test [2] (read-out: MIC) were 7.9 µg/mL (≈ 13.1 µM) and more than 80 µg/mL, respectively.

For the compound `C[C@@H](n1cnc2cc(N3CCOC3=O)ccc2c1=O)[C@](O)(Cn1cncn1)c1ccc(F)cc1F`, the MIC in test [1] (read-out: MIC) worked out at 8.7 µg/mL (≈ 18 µM); in test [2] (read-out: MIC), 80 µg/mL (≈ 166 µM).

Regarding `C[C@@H](n1cnc2cc(S(C)(=O)=O)ccc2c1=O)[C@](O)(Cn1cncn1)c1ccc(F)cc1F`, the Protection amounted to 100% with Candida albicans [3] and 80% with Candida albicans [4]. The MIC in test [1] (read-out: MIC) is 11 µg/mL (≈ 23.1 µM); in test [2] (read-out: MIC), more than 80 µg/mL.

In the case of `C[C@@H](n1cnc2cc(NC(=O)C(F)(F)F)c(F)cc2c1=O)[C@](O)(Cn1cncn1)c1ccc(F)cc1F`, the MIC in test [1] (read-out: MIC) is 8.1 µg/mL (≈ 15.4 µM); in test [2] (read-out: MIC), 80 µg/mL (≈ 152 µM).

Regarding `C[C@@H](n1cnc2cc(Cl)ccc2c1=O)[C@](O)(Cn1cncn1)c1ccc(F)cc1F` (stereo in doubt; 75) [ALBACONAZOLE], the MIC was 1 µg/mL (≈ 2.32 µM) in test [1] and 33 µg/mL (≈ 76.4 µM) in test [2].
